Laboratory results: ChEMBL document CHEMBL3112537, “A novel series of 6-substituted 3-(pyrrolidin-1-ylmethyl)chromen-2-ones as selective monoamine oxidase (MAO) A inhibitors” (Eur J Med Chem, 2014)

Tests used:
Rattus norvegicus [1] = experiment: In vivo inhibition of MAO-A in Sprague-Dawley rat assessed as 5-hydroxyindoleacetic acid in brain striatum at 86 umol/kg, sc after 1 hr by HPLC/EC analysis relative to control; format: functional; set-up: scale not given: the % may be the effect or the level left
Procedure, shortened: (§1)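 Freely moving rats dosed subcutaneously and sacrificed 1 h later. Striatal DOPAC, 3-MT and 5-HIAA were measured post mortem and expressed as % of saline control (n = 4). Significance was by Student's t-test, P < 0.05.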

[2] = Metabolic stability in rat liver microsomes assessed as compound remaining at 5 uM after 60 mins by LC-MS/MS analysis; format: ADME; settings: read-out: Stability
Procedure, shortened: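 Incubation with rat liver microsomes, read as % of compound remaining after 60 min.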

[3] = target: T1, Amine oxidase [flavin-containing] A (Homo sapiens, UniProt P21397); experiment: Inhibition of human recombinant MAO-A assessed as kynuramine oxidation to 4-hydroxyquinoline after 40 mins by LC-MS/MS analysis
T1 sequence (P21397 whole entry): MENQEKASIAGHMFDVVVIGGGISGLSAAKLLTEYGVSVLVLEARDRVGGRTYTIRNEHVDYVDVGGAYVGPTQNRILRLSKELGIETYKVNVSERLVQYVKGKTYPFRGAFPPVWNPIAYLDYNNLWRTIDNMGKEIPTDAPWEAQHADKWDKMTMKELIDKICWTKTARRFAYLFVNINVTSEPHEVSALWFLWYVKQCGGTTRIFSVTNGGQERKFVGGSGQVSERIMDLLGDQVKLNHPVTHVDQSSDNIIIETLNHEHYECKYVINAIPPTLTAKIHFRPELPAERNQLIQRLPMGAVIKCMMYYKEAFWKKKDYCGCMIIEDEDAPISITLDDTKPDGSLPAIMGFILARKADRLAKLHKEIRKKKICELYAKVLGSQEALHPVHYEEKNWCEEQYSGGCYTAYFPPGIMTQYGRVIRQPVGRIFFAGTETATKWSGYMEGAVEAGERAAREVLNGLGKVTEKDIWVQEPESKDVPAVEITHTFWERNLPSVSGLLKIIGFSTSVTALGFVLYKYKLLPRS
Procedure, shortened: (§2)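 Human MAO A and MAO B inhibition using kynuramine as a mixed substrate for both isoforms. IC50 is given as the mean ± SE of duplicate determinations.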

Rattus norvegicus [4] = experiment: In vivo inhibition of MAO-A in Sprague-Dawley rat assessed as 3,4-dihydroxyphenylacetic acid level in brain striatum at 86 umol/kg, sc after 1 hr by HPLC/EC analysis relative to control; format: functional; set-up: scale not given: the % may be the effect or the level left; procedure, shortened: as §1
D(2) dopamine receptor = D(2) dopamine receptor (Homo sapiens, UniProt P14416); experiment: Antagonist activity at dopamine D2 receptor (unknown origin) expressed in HEK cells co-expressing Gqi5 assessed as inhibition of dopamine-induced effect by FLIPR assay; format: cell-based, HEK293
Sequence of D(2) dopamine receptor (P14416 whole entry): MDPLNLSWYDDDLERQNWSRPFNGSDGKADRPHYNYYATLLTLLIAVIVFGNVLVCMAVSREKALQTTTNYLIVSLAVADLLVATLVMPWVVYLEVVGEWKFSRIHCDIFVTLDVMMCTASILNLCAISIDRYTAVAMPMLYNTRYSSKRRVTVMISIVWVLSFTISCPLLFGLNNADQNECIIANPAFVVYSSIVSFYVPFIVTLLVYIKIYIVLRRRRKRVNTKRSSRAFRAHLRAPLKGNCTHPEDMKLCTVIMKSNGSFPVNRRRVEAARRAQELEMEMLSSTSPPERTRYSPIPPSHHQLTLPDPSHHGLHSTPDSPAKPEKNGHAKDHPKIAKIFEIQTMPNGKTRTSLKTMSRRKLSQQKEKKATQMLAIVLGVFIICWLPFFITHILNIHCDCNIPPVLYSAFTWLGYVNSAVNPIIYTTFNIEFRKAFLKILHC

Rattus norvegicus [5] = experiment: In vivo inhibition of MAO-A in Sprague-Dawley rat assessed as 3-methoxytyramine level in brain striatum at 86 umol/kg, sc after 1 hr by HPLC/EC analysis relative to control; format: functional; set-up: scale not given: the % may be the effect or the level left; procedure, shortened: as §1
[6] = target: T2, Amine oxidase [flavin-containing] B (Homo sapiens, UniProt P27338); experiment: Inhibition of human recombinant MAO-B assessed as kynuramine oxidation to 4-hydroxyquinoline after 40 mins by LC-MS/MS analysis; procedure, shortened: as §2
T2 sequence (P27338 whole entry): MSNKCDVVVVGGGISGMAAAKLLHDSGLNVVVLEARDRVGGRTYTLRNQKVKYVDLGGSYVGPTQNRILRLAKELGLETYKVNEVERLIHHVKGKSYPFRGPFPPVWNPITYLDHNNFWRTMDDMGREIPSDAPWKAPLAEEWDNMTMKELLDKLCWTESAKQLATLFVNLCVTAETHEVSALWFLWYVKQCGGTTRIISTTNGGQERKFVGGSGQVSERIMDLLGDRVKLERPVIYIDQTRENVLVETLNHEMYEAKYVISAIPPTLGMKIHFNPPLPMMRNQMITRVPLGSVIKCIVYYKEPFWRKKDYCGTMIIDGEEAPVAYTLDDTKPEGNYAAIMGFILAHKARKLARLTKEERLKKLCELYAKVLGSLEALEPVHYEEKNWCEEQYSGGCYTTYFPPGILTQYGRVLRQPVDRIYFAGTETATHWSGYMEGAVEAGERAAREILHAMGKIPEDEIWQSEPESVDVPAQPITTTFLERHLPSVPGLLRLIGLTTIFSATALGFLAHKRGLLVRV

[7] = target: T1, Amine oxidase [flavin-containing] A; experiment: Inhibition of MAO-A (unknown origin)
[8] = target: T2, Amine oxidase [flavin-containing] B; experiment: Inhibition of MAO-B (unknown origin)

Compound | Activity (Rattus norvegicus [1]) | remaining at 1 h, 5 µM [2] | IC50 [3] | Activity (Rattus norvegicus [4]) | IC50 (D(2) dopamine receptor) | Activity (Rattus norvegicus [5]) | IC50 [6] | IC50 [7] | IC50 [8]
Nc1ccc2oc(=O)c(CN3CCCC3)cc2c1 | 72% | 80% | 3.77 µM | 45% | 16.3 µM | 170% | > 100 µM | – | –
O=C(O)c1cc2cc([N+](=O)[O-])ccc2oc1=O | – | – | – | – | – | – | – | 0.0676 µM | 0.0195 µM
